# TRPC4 block: TRPC4 (mouse) channel inhibition | HEK293 TRPC4beta/mu-opioid, DAMGO-evoked Fluo4 calcium flux; hits give low values | 300,000 tested, 0.39% active | AID 2247 | B-score at 10 µM;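 active means B-score over 3 SD under the library average, no early fluorescence shift, positive overall ratio signal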
# Target sequence (Q9QUQ5 whole entry, looked up): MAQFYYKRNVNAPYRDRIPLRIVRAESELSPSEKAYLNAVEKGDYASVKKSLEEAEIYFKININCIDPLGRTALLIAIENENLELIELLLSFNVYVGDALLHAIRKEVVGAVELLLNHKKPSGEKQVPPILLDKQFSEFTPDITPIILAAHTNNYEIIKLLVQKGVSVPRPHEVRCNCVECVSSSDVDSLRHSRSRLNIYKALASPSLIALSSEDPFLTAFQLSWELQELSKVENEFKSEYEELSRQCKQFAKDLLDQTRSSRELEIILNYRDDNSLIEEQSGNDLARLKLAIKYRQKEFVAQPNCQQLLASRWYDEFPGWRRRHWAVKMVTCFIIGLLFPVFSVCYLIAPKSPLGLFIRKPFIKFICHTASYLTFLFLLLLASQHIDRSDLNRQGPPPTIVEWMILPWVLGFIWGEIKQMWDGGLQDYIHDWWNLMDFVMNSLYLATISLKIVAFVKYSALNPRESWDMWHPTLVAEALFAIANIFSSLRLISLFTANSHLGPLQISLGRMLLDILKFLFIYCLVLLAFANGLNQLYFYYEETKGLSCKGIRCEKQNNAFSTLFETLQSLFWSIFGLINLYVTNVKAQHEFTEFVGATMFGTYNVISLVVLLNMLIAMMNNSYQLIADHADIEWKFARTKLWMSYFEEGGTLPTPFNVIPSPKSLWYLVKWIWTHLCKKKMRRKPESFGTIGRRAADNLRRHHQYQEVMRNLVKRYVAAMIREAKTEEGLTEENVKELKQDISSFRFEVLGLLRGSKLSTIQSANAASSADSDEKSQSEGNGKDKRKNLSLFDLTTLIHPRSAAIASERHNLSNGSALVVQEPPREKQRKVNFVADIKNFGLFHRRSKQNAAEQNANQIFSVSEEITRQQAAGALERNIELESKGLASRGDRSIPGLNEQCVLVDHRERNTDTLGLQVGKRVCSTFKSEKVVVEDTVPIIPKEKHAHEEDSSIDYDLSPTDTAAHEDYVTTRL
#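 Assay system – HEK293 line stably carrying TRPC4beta and mu-opioid receptor · Doses – single dose · Detection – Fluo4 calcium-dye fluorescence, kinetic read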
# TRPC4 agonist: activators of mouse TRPC4 channel. HEK293 TRPC4beta/mu-opioid, Fluo4 calcium fluorescence; hits give high values. B-score at 10 µM. 310,000 tested, 0.49% active. Q9QUQ5;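 active means B-score above 5 SD of library B-scores, and initial fluorescence ratio not above library mean plus 5 SD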;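 further: positive B-score marks a calcium rise read as TRPC4 activation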
#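 Assay system: HEK293 stable line with TRPC4beta plus mu-opioid receptor. Times: dye 45 min RT, read 110 s. Measured by: kinetic Fluo4 calcium fluorescence. Measure: B score of integrated ratio. Controls: assay buffer as low control, maximal DAMGO as high control.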
# TRPC6 act: mouse TRPC6 channel activation; Q61143; HEK293-TRPC6 membrane potential dye fluorescence; hits give high values; B-score at 10 µM; 310,000 tested, 0.13% active;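 active means B-score of the integrated fluorescence ratio above library mean plus 3 SD, and starting fluorescence ratio within library mean plus 5 SD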;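 further: higher score means more depolarization so channel activation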
# TRPC6 inh: blocks the mouse TRPC6 cation channel | 310,000 tested, 1.1% active | B-score at 10 µM | HEK293-TRPC6, membrane potential dye, ACh-evoked depolarization; hits give low values | Q61143;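 active means B-score under library mean minus 3 SD, initial fluorescence not abnormally high, positive integrated signal ratio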;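 further: B-score derived from integrated fluorescence ratio over the kinetic read; more negative B-score means stronger inhibition of depolarization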
# TRPC4 PAM: allosterically enhances the mouse TRPC4 cation channel; AID 2227; 310,000 tested, 0.42% active; Q9QUQ5; B-score at 10 µM; HEK293 TRPC4beta/mu-opioid, DAMGO EC20, Fluo-4 Ca2+ flux; hits give high values;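 active means B-score of calcium response area above 5 SD of library B-scores, with initial fluorescence ratio within 5 SD of library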;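 further: B-score of integrated fluorescence ratio over time as area under calcium response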
# TRPC4 sel inh 2: second check of whether TRPC6 inhibitors also affect mouse TRPC4. inhibition, % at 10 µM. shares compounds with TRPC6 inh. AID 2776. 920 tested, 42% active. HEK293 TRPC4/MOR, membrane potential dye fluorescence; channel activated by saturating DAMGO dose;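 active means compounds whose fluorescence signal differed from control wells by over 3 SD, either direction, in both duplicate plates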
# TRPC4 spec: selectivity of TRPC6 inhibitors: effect on mouse TRPC4. shares compounds with TRPC6 inh. HEK293 TRPC4/mu-opioid, membrane potential fluorescence. activity change, negative = inhibition, % at 10 µM. 920 tested, 61% active. AID 2777;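 active means rise or fall in signal beyond 3 SD of buffer-only wells in both replicate plates, either sign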;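 further: integrated kinetic ratio of fluorescence range over baseline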
# HEK293 MPD ctr 2-1: parental HEK293 nonspecific activity of TRPC6 inhibitors, second screen; shares compounds with TRPC6 inh; parental HEK293 membrane potential dye fluorescence; maximal acetylcholine challenge after compound addition; signal change vs control, % at 10 µM; 920 tested, 31% active;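 active means membrane potential signal moving either way by over 3 SD of the maximum-effect control, in both duplicate plates, meaning non-specific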
# HEK293 MPD ctr-1: counter-screen for TRPC6 inhibitors: effect in parental HEK293 cells; shares compounds with TRPC6 inh; parental HEK293 membrane potential dye fluorescence; membrane potential signal change, % at 10 µM; 920 tested, 60% active; AID 2780;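 active means membrane potential signal shifting up or down by more than 3 SD of buffer-only wells, on both duplicate plates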
# HEK293 MPD ctr-2: counter-screen for TRPC6 modulators: effect in parental HEK293 cells. shares compounds with TRPC6 inh. membrane potential dye fluorescence. membrane potential signal change, % at 10 µM. 2,400 tested, 51% active;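 active means membrane potential signal moves up or down beyond 5 SD from buffer-only wells, on both duplicate plates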
# HEK293 MPD ctr 2-2: second check of TRPC6 modulator effects in parental HEK293 cells | shares compounds with TRPC6 inh | membrane potential dye fluorescence; after compound, maximal acetylcholine stimulation | inhibition, % at 10 µM | 2,400 tested, 14% active;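 active means membrane potential signal drops by more than 5 SD from the mean control signal, in both duplicate plates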;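 further: plate controls were acetylcholine ECmax control wells for no effect and buffer only wells for full effect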
# TRPC4 ctr mod: selectivity of TRPC6 modulators against mouse TRPC4; shares compounds with TRPC6 inh; HEK293 TRPC4/mu-opioid, membrane potential fluorescence; percent change from control (negative = decrease, positive = increase), % at 10 µM; 2,400 tested, 69% active; AID 488927;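 active means membrane potential signal moved up or down beyond 5 SD of buffer control wells, in both duplicate plates, actives on both sides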;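 further: plate controls were assay buffer wells for no effect and DAMGO maximal-effect wells for full effect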
# TRPC4/MOR inh 2: second check of whether TRPC6 modulators also affect mouse TRPC4; shares compounds with TRPC6 inh; HEK293 TRPC4/mu-opioid, membrane potential dye fluorescence; stimulated with maximal-effect DAMGO; inhibition, % at 10 µM; 2,400 tested, 55% active;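 active means drop in membrane potential signal beyond 5 SD of the control wells in both duplicate plates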;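 further: TRPC4 counter screen for TRPC6 hits run under conditions tuned for TRPC6 not TRPC4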
# TRPC6 inh conf: mouse TRPC6 inhibitor confirmation. shares compounds with TRPC6 inh. HEK293-TRPC6, membrane potential dye, ACh-evoked depolarization. inhibition, % at 10 µM. 3,300 tested, 43% active;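 active means fluorescence ratio falls more than 5 SD below the full-stimulation control mean, in both duplicate runs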;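 further: integrated fluorescence ratio of peak minus minimum over baseline after agonist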
# TRPC6 act confirm: confirmation of mouse TRPC6 activators; shares compounds with TRPC6 inh; HEK293-TRPC6 membrane potential dye fluorescence, FDSS; activation, % at 10 µM; 2,800 tested, 11% active; AID 488961;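 active means ratio signal rise beyond 5 SD above unstimulated control wells' mean, seen in both duplicate runs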;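 further: plate controls were buffer EC0 wells for no effect and acetylcholine ECmax response for full effect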
# Active calls of the source: *; i = inactive; · = no result shown. Compounds with a hit are over-represented: about 2.3% of the library has one in this group of screens.
SMILES,TRPC4 block,TRPC4 agonist,TRPC6 act,TRPC6 inh,TRPC4 PAM,HEK293 MPD ctr-2,HEK293 MPD ctr 2-2,TRPC4 ctr mod,TRPC4/MOR inh 2,TRPC6 inh conf,TRPC6 act confirm,others
COc1cc(OC)c(NC(=O)c2sc3ncn(CC(=O)N4CCOCC4)c(=O)c3c2C)cc1Cl,i,i,i,i,i,·,·,·,·,·,·,
CN(C)CCNC(=O)c1ccc2c(c1)N(Cc1ccc(F)cc1)CCS2,i,i,i,-6.4*,i,i,i,i,74%*,66%*,i,
CCc1ccc(S(=O)(=O)/N=C2\C=C(Nc3ccc(C(=O)O)cc3)C(=O)c3ccccc32)cc1,i,i,i,-6.9*,i,-120%*,i,-26%*,68%*,36%*,i,
CN1CCN(C2Cc3ccccc3Sc3cc(C(F)(F)F)ccc32)CC1 (stereo unspecified),i,i,i,i,i,·,·,·,·,·,·,
CN(C)c1ccc(C(=O)N/N=C/c2ccccn2)cc1,i,i,i,-6.6*,i,-159%*,i,-28%*,36%*,i,i,
O=C1OC(c2ccco2)=N/C1=C\c1ccc(-c2cccc(C(F)(F)F)c2)o1,i,i,i,i,i,·,·,·,·,·,·,
CCOC(=O)C(=O)N1CCN(c2nc(-c3ccc(Cl)cc3)cs2)CC1,i,i,i,-6.2*,i,i,i,i,i,i,i,
CCOC(=O)c1c[nH]c2c3c(ccc2c1=O)CCCC3,i,i,i,i,i,·,·,·,·,·,·,
Nc1ccc(C(=O)OCC(=O)NC(=O)c2ccccc2)cc1[N+](=O)[O-],i,i,i,i,i,·,·,·,·,·,·,
CN1CCN(c2nc(N3CCN(CCO)CC3)nc3ccccc23)CC1,i,i,i,-7.1*,i,-453%*,84%*,-72%*,72%*,80%*,i,
NCCCC(=O)N1c2ccccc2Sc2ccccc21,i,i,i,-6.9*,i,·,·,·,·,i,i,TRPC4 sel inh 2=i;TRPC4 spec=i;HEK293 MPD ctr 2-1=i;HEK293 MPD ctr-1=i
c1ccc(N2CCN(c3ccccc3)C2c2cccnc2)cc1,i,i,i,-5.6*,i,i,i,18%*,31%*,i,·,

# Screens from PubChem.
